From ChEMBL document CHEMBL3102809, “Investigation of fluorinated and bifunctionalized 3-phenylchroman-4-one (isoflavanone) aromatase inhibitors” (Bioorg Med Chem, 2014)
The source made the active and inactive calls. No cut-off for these calls is given here.

Key:
[1] = test system: MCF7; experiment: Cytotoxicity against estrogen-dependent human MCF7 cells after 72 hrs by MTT assay; type: functional, cell-based; conditions: for IC50: MCF7, 72 h
[2] = molecular target: T1, Aromatase (Homo sapiens, UniProt P11511); experiment: Inhibition of human recombinant aromatase expressed in baculovirus-infected cell system using 7-methoxy-trifluoromethylcoumarin as substrate after 30 mins by fluorescence assay
T1 sequence (P11511 whole entry): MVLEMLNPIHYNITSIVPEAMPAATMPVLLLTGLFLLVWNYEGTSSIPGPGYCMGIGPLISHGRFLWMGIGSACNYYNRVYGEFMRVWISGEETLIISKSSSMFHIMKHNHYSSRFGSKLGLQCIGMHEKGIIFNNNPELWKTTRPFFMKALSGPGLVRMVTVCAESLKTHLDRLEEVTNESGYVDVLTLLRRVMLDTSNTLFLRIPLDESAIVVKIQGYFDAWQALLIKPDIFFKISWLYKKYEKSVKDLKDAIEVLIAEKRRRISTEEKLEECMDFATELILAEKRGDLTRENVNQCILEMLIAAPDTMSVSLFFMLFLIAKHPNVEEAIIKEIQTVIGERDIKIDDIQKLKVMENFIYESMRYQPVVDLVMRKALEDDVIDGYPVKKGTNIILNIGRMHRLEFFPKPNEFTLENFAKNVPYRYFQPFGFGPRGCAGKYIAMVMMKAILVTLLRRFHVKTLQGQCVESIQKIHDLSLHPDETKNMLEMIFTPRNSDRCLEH

[3] = Ratio of IC50 for human MCF7 cells to IC50 for human recombinant aromatase
[4] = molecular target: T1, Aromatase
[5] = test system: MCF7; experiment: Cytotoxicity against […] human MCF7 cells after 72 hrs by MTT assay; type: functional, cell-based
Method in brief: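 MCF-7 cells were raised without estrogen and without phenol red. They were seeded at 15,000/well, incubated overnight at 37 °C, then treated 72 h with freshly dissolved compounds. Viability was read by MTT (4 h), with DMSO solubilization and absorbance at 570 nm, and IC50 was calculated.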

IC50 ([2]; read-out: IC50) [µM] | SMILES | Ratio IC50 [3] | also measured
67.1 | O=C1c2cccc(F)c2OCC1c1cccnc1 (configuration not stated) |  | IC50 [1]: 43 µM
15 | O=C1c2cccc(F)c2OCC1c1ccccc1 (configuration not stated) | 2 | 
 | O=C1c2ccccc2OCC1c1cccnc1 (configuration not stated) |  | IC50 [1]: 31 µM
0.8 | O=C1c2cc(F)ccc2OCC1c1cccnc1 (configuration not stated) |  | growth inhibition (GI) [1]: inactive
35 | O=C1c2ccccc2OCC1c1cccc(F)c1 (configuration not stated) | 2 | 
 | O=C1c2cc(Br)ccc2OCC1c1ccccc1 (configuration not stated) |  | IC50 [1]: 100 µM
 | O=c1c(-c2ccccc2)coc2ccccc12 [ISOFLAVONE] |  | IC50 [4]: Not Active
 | COc1ccc2c(c1)C(=O)C(c1ccc(Oc3ccccc3)cc1)CO2 (configuration not stated) |  | IC50 [2]: Not Active
2.5 | COc1ccc2c(c1)C(=O)C(c1cccnc1)CO2 (configuration not stated) |  | growth inhibition (GI) [1]: inactive; growth inhibition (GI) [5]: inactive
190 | O=C1c2c(ccc3ccccc23)OCC1c1ccc(Oc2ccccc2)cc1 (configuration not stated) |  | 
 | O=C1c2ccccc2OCC1c1ccc(C(F)(F)F)cc1 (configuration not stated) | 2 | IC50 [2]: Not Active
20 | O=C1c2ccccc2OCC1c1cc(F)cc(F)c1 (configuration not stated) |  | 
 | O=C1c2ccccc2OCC1c1ccc(-c2ccccc2)cc1 (configuration not stated) |  | growth inhibition (GI) [1]: inactive
 | O=C1c2cc(F)cc(F)c2OCC1c1ccccc1 (configuration not stated) | 2 | IC50 [2]: Not Active
 | O=C1c2cc(F)ccc2OCC1c1ccccc1 (configuration not stated) | 2 | 
24 | O=C1c2ccccc2OCC1c1ccccc1F (configuration not stated) | 2 | 
33 | O=C1c2ccccc2OCC1c1ccc(F)cc1 (configuration not stated) | 2 | 
